Screens: PubChem, several laboratories
This is a sample that favours compounds with a hit; in the whole collection about 2% have one here.
VLA-4 inh: inhibition in a human VLA-4 binding assay | P13612 | VLA-4 expressing cells, ligand binding flow cytometry | inhibition, % (about 7 µM as worked out from the volumes in the protocol) | hit rate 0.2% among 330,000 | AID 2557; in the data active = inhibition above about 50%
ABCB6 inh 2: inhibitors of human ABC transporter ABCB6; hit rate 0.19% among 360,000; fluorescence ratio to DMSO, % at 10 µM; K562-ABCB6 porphyrin accumulation, flow cytometry, 1 h; active compounds read low; Q9NP58;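 active = fluorescence ratio to DMSO below 75%, the collection mean minus 3 SD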;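 note: signal is porphyrin accumulated inside mitochondria; 100% equals median channel fluorescence of DMSO control wells; lower ratio means ABCB6 inhibition with less porphyrin fluorescence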
Granule exo inh: blocks lytic granule exocytosis. TALL-104 LAMP-1 surface exposure, flow cytometry; cells stimulated with thapsigargin and PMA. inhibition, % at 10 µM. hit rate 0.66% among 360,000;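 active = inhibition above about 55%, limit read from the data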
MT1-MMP act inh: inhibitors of human MT1-MMP activation. HT1080 RFP-PRO-GFP cells, GFP/RFP ratio fluorescence, overnight; percent of plate control window, DMSO zero. GFP/RFP ratio change, % at 20 µM. hit rate 0.061% among 360,000;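 active = GFP/RFP ratio change of at least 30% with cell ATP level not reduced by more than half and red fluorescence within 50% of control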
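Test system: HT1080 RFP-PRO-GFP cells; Benchmarks: DMSO and RFP-L50D-GFP cell wells; Timing: cells overnight before dosing, compound overnight, 37 °C, 5% CO2; Compound: one 20 µM compound dose with 1% DMSO; Read-out: GFP/RFP fluorescence ratio.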
DAGLB inh: diacylglycerol lipase beta (human) inhibition | AID 504411 | inhibition, % at 5.17 µM | hit rate 0.059% among 340,000 | HEK293T DAGLB membrane lysate, EnzChek fluorogenic substrate | Q8NCG7; in the data active = inhibition above about 34%;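 note: 0% = enzyme with vehicle and 100% = wells lacking enzyme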
Target sequence (Q8NCG7 whole entry, looked up): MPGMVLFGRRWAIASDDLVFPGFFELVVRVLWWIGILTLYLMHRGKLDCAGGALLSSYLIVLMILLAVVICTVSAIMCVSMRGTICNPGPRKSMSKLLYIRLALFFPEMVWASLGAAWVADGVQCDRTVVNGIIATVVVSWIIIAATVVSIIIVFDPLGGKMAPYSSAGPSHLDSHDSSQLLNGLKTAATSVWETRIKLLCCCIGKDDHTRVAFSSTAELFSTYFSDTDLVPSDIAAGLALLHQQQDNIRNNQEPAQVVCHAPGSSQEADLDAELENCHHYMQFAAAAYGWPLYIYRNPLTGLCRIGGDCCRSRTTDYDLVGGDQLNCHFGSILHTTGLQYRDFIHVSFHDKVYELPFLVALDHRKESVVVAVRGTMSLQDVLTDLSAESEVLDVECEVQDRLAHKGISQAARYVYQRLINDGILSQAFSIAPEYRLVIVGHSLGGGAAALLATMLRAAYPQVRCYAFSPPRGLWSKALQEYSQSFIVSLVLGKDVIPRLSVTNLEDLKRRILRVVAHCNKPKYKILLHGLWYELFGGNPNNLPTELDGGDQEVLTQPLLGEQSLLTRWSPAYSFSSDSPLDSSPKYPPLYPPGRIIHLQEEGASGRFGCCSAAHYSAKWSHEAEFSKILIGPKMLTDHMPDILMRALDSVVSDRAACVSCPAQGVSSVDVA
FGF22 binding: FGF22 (human) thermal shift binding. activity (Tm shift, normalised), % at 9.99 µM. recombinant FGF22 thermal shift, SYPRO orange fluorescence; percent of sucrose octasulfate shift, DMSO zero. hit rate 1.5% among 340,000;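 active = mean Tm shift, scaled 0 neutral to 100 positive control, at about 1.3% or above, every replicate too, limit read from the data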
* marks the source's active call; other numbers are inactive results; i = inactive; . = no result shown.

SMILES	VLA-4 inh	ABCB6 inh 2	Granule exo inh	MT1-MMP act inh	DAGLB inh	FGF22 binding
CC(C)(C)OC(=O)NCC12C=CC(O1)C1C(=O)N(Cc3ccccc3)C(=O)C12 (centres undefined)	9	97	85*	-2	-5	.
CCOC(=O)N/N=C/c1c(F)c(F)c(F)c(F)c1F	9	94	-2	2	1	44*
COC(C(=O)NCc1ccc(C)cc1)c1ccccc1 (centres undefined)	21	103	9	-2	-2	43*
CCCCc1nc2sc3c(=O)n(N)cnc3c2c2c1CCC2	18	101	-15	0	-2	43*
Cc1nc(SCn2nnc3ccccc3c2=O)nc(C)c1C	27	102	0	1	-2	.
COc1ccc(OCC(=O)NNC(=O)Cc2coc3cc(OC)ccc23)cc1	-4	99	-6	-2	-3	.
C[C@H](O)C#Cc1ccc2c(c1)O[C@@H](CN(C)C(=O)Cc1ccccn1)[C@H](C)CN([C@H](C)CO)S2(=O)=O	.	.	.	.	.	0
COc1cc(S(=O)(=O)Nc2ccc3cn[nH]c3c2)ccc1Cl	10	100	0	2	-3	44*
O=C(c1ccco1)N1CCN(Cc2cccc([N+](=O)[O-])c2)CC1	5	98	-2	2	-1	44*
COc1cccc(S(=O)(=O)N[C@H]2CC[C@@H](CCn3cc(-c4ccccn4)nn3)O[C@@H]2CO)c1	.	.	.	.	.	0
C[C@@H]1CCCCO[C@H](CN(C)Cc2ccc(Cl)c(Cl)c2)[C@H](C)CN([C@@H](C)CO)C(=O)c2cc(NS(=O)(=O)c3ccc(F)cc3)ccc2O1	.	.	.	.	.	0
Cc1cc(Br)ccc1NC(=O)CNC(=O)Cn1ncc(Cl)c(Cl)c1=O	50*	89	3	-29	-2	43
Cc1noc(C)c1NC(=O)Nc1ccc2c(c1)C(=O)N([C@@H](C)CO)C[C@@H](C)[C@@H](CN(C)C)OCCCC[C@H](C)O2	.	.	.	.	.	0
O=S(=O)(N[C@@H]1CC[C@@H](CCn2cc(-c3cccnc3)nn2)O[C@H]1CO)c1ccc(Cl)cc1	.	.	.	.	.	0
CSc1ncccc1C(=O)NCCc1ccccc1	15	90	1	0	0	43*
COc1cc(/C=C/C(=O)O)ccc1OCc1ccc([N+](=O)[O-])cc1	-2	97	4	-2	-1	43*
CCOc1ccc(-c2c(C(=O)N/N=C/c3c[nH]c4ccccc34)nnn2-c2nonc2N)cc1	2	96	8	2	-1	43*
COC(=O)c1ccc(CSc2nc3sc(C(=O)O)c(C)c3c(=O)[nH]2)cc1	1	.	.	.	.	0
Cc1noc(C)c1NC(=O)N(C)C[C@@H]1OCCCC[C@H](C)Oc2ccc(NC(=O)C3CCCCC3)cc2C(=O)N([C@H](C)CO)C[C@H]1C	.	.	.	.	.	0
COc1ccc(NC(=O)N[C@H]2CC[C@H](CCNC(=O)c3ccccc3F)O[C@H]2CO)cc1	.	.	.	.	.	0
COc1ccc2nc(NC(=O)CSc3nc(SC)ns3)sc2c1	6	97	-1	1	1	0
CC(C)(C)OC(=O)NCc1ccc(CNC(=O)c2[nH]cnc2C(=O)Nc2ccccc2F)cc1	.	104	-6	0	-2	43*
CO[C@@H]1CN(C)C(=O)c2cc(NS(=O)(=O)c3ccccc3)ccc2OC[C@H](C)N(Cc2nccs2)C[C@@H]1C	.	.	.	.	.	0
O=C(c1nnsc1S(=O)c1ccc(Cl)cc1)N1CCOCC1 (centres undefined)	.	108	43	-17	-6	0
Cc1cc(Br)cc(C=Nc2ccc(N3CCOCC3)cc2)c1O	13	98	74*	2	1	0
SMILES	VLA-4 inh	ABCB6 inh 2	Granule exo inh	MT1-MMP act inh	DAGLB inh	FGF22 binding
O=C(CCn1nnc2ccccc21)N/N=C\Cc1ccccc1	27	108	3	0	-2	43*
CC(NS(=O)(=O)OCC(Cl)(Cl)Cl)c1ccc(Br)cc1 (centres undefined)	-4	98	-3	2	-3	43*
O=C(Nc1ccc(N2CCCCC2)cc1)c1ccc([N+](=O)[O-])o1	17	97	-5	4	8	0
OCCNc1ncnc2ccc(Br)cc12	12	70*	2	-2	-3	.
O=S(=O)(c1cccc2cccnc12)N1CCCc2ccccc21	-1	98	0	-2	1	43*
CCCn1nc(C(=O)Nc2nc3ccccc3[nH]2)c2ccccc2c1=O	-3	102	1	21	-3	43*
O=C(CC1CC1)N1[C@H](CO)[C@@H](c2ccccc2)C12CN(Cc1ccccc1F)C2	.	.	.	.	.	1
Cc1c(C(=O)C(=O)NCc2cccs2)c2ccccc2n1C	5	101	0	0	-1	43*
Cc1cc(C)n2nc(SCC(=O)N3CCC(C(=O)O)CC3)nc2n1	-9	99	-1	3	-3	44*
COc1ccc(NC(=O)/C(C#N)=C/c2ccc(Sc3nncn3C)c([N+](=O)[O-])c2)cc1	52*	95	48	-4	-2	0
CCC(=O)N1CC2(C1)[C@H](c1ccc(-c3ccc(F)cc3)cc1)[C@@H](CO)N2S(C)(=O)=O	.	.	.	.	.	0
CCCNC(=O)C[C@H]1CC[C@@H]2[C@@H](COc3ccc(NC(=O)c4cscn4)cc3C(=O)N2C)O1	.	.	.	.	.	0
CC(=O)N1[C@@H](CO)[C@@H](c2ccccc2)C12CN(C(=O)Cc1ccccc1)C2	.	.	.	.	.	0
O=C(O)c1ccc(N2C(=O)/C(=C/c3ccc(-c4ccc([N+](=O)[O-])cc4)o3)C=C2c2ccccc2)cc1	i	i	56*	44	5	.
COC(=O)[C@]1(Cc2ccccc2)N[C@H](CN(C)C(=O)c2ccc(F)cc2)[C@@H]2C(=O)N(C)C(=O)[C@@H]21	31	96	-3	5	-1	43*
COc1ccc(S(=O)(=O)N(C)C[C@H]2OCCCC[C@H](C)Oc3ccc(NC(=O)CCCN(C)C)cc3C(=O)N([C@H](C)CO)C[C@@H]2C)cc1	.	.	.	.	.	-1
N#CCCN(C(=O)CN1c2cccc3cccc(c23)S1(=O)=O)c1ccccc1	-6	93	2	1	-1	43*
COc1ccc(CNC(=O)C[C@@H]2CC[C@H]3[C@@H](COc4ccc(NC(C)=O)cc4C(=O)N3C)O2)cc1	.	.	.	.	.	0
COc1cc(CNCCc2c[nH]c3ccccc23)cc(Cl)c1OCC(N)=O	6	97	18	-1	1	44*
COC(=O)c1cccc(NC2CC(=O)N(c3ccc(OC)c(OC)c3)C2=O)c1 (centres undefined)	-6	100	-2	-2	-2	.
CC1(C)Cc2c(sc(NC(=S)NC(=O)c3ccccc3)c2C(=O)O)CO1	.	110	1	1	10	44*
C[C@@H]1CCCCO[C@@H](CN(C)S(=O)(=O)c2ccccc2)[C@H](C)CN([C@@H](C)CO)C(=O)c2cc(N(C)C)ccc2O1	.	.	.	.	.	-1
O=C(CSc1n[nH]c(=O)[nH]c1=O)NC1CC1	24	90	-1	2	2	44*
